How the values were obtained:
Assay type in all cases: subcellular, Brain
D(1A) dopamine receptor = D(1A) dopamine receptor (Rattus norvegicus, UniProt P18901); experiment: The compound has been evaluated for its binding affinity towards Dopamine receptor D1 by displacing the radioligand [3H]SCH-23390 (1.5 nM) in rat striatal synaptosomes.
Method in brief: (§1)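 Rat striatal synaptosomes were incubated with a ³H-labelled radioligand. Nonspecific binding was defined with excess unlabelled ligand and subtracted: SCH23390 for D1, sulpiride for D2 and GBR12909 for the dopamine transporter. Ki was calculated from IC50 as IC50/(1+[L]/KD), where [L] is the radioligand concentration and KD its dissociation constant.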

D(2) dopamine receptor = D(2) dopamine receptor (Rattus norvegicus, UniProt P61169); experiment: The compound has been evaluated for its binding affinity towards Dopamine receptor D2 by displacing the radioligand [3H]YM-09151-2 (0.5 nM) in rat striatal synaptosomes.; method in brief: as §1
[1] = target: Sodium-dependent dopamine transporter (Rattus norvegicus, UniProt P23977); experiment: The compound has been evaluated for its binding affinity towards Dopamine transporter by displacing the radioligand [3H]GBR-12935 (1.0 nM) in rat striatal synaptosomes.; method in brief: as §1
Sequence of Sodium-dependent dopamine transporter (P23977 whole entry): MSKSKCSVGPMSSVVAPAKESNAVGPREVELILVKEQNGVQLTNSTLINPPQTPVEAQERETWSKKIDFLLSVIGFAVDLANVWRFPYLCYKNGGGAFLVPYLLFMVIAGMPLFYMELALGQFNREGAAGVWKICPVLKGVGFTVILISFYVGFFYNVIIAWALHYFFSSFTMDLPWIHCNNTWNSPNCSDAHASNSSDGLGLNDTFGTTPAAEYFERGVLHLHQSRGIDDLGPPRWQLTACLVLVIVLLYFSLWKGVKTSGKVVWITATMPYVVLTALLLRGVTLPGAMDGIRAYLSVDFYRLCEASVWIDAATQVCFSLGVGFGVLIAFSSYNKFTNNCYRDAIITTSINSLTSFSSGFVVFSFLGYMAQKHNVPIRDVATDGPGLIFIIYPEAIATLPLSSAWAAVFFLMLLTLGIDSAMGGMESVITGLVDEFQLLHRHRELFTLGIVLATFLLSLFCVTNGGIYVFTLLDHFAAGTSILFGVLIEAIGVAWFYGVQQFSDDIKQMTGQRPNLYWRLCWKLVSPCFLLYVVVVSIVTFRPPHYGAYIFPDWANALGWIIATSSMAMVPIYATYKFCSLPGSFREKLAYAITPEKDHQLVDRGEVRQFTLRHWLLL

Sequence of D(2) dopamine receptor (P61169 whole entry): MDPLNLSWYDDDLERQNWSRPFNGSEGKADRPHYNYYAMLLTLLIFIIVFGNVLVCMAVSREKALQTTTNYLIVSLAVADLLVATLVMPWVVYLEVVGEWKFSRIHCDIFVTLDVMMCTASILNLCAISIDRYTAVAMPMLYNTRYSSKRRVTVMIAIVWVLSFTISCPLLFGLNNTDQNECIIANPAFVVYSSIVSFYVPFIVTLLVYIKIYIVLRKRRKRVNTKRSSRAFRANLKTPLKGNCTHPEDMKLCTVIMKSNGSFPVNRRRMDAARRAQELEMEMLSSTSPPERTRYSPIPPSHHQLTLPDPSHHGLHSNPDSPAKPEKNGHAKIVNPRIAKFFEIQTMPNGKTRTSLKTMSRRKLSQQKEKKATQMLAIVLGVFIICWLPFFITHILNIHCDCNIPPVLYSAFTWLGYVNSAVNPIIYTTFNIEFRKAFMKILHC
Sequence of D(1A) dopamine receptor (P18901 whole entry): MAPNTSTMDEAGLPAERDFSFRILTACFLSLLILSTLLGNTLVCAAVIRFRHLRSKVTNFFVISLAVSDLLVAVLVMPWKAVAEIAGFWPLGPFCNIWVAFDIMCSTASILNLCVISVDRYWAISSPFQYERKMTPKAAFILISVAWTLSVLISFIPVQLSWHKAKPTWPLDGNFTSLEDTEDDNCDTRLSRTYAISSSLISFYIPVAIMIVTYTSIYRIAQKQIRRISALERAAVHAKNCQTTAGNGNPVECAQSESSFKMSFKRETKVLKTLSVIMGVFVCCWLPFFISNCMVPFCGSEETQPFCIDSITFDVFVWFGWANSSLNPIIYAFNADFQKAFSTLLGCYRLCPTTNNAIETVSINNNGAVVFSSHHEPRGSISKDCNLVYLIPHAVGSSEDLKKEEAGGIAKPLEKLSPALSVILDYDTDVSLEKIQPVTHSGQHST

Ki (D(1A) dopamine receptor) | Ki (D(2) dopamine receptor) | Ki [1] | Structure (SMILES)
249 µM | 3.57 µM | 36.6 µM | c1ccc(CC2NCCc3ccccc32)cc1 (centres undefined)
9.27 µM | 0.64 µM | 57.6 µM | Oc1cc2c(cc1O)C(Cc1ccccc1)NCC2 (centres undefined)
175 µM | 8.79 µM | 21.5 µM | Oc1ccc(CC2NCCc3ccccc32)cc1O (centres undefined)
